Series [1] has as its target human NET (hNET) (Homo sapiens, UniProt P23975). The series is described as follows: In vitro competition binding vs [3H]nisoxetine in transfected HEK-293 cells.
Series [2] concerns NET. Particulars: cited from earlier work.
For series [3], the system named is NET. Particulars: rats, 60 min post injection; cited from earlier work.
The subject of series [4] is NET. The conditions noted are these: cynomolgus monkeys and human; cited from earlier work.
The target of series [5] is T1, NET (Macaca mulatta, UniProt Q9MYW8). The series can be described thus: MicroPET imaging in anesthetized rhesus monkeys. The conditions noted are these: for Peak ratio of uptake cerebellum to caudate / Peak ratio of uptake midbrain to caudate / Peak ratio of uptake thalamus to caudate: time not stated; for time of peak uptake in all regions of interest: followed by fast washout. The format is in vivo, rhesus monkey.

Series [6] has as its target T1, NET. The series is described as follows: PET imaging in awake rhesus monkeys. Type of series: in vivo, rhesus monkey. The conditions noted are these: for effect of isoflurane anesthesia / awake state on binding kinetics: awake vs anesthetized monkeys.
Series [7] is described as follows: Lipophilicity measurement. The conditions noted are these: relative to 1. Type of series: physicochemical. The essentials: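 Radiolabeled test compound (~5–10 µCi) was added to 2 mL 1-octanol plus 2 mL 0.02 M sodium phosphate buffer (pH 7.4), vortexed 10 min at room temperature, then centrifuged 5 min. A 0.5 mL sample of each layer was gamma-counted and decay corrected. log P7.4 = log(octanol counts/buffer counts) per replicate; three replicates averaged.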

Series [8] deals with human SERT (hSERT) (Homo sapiens, UniProt P31645). The series is described as follows: In vitro competition binding vs [3H]citalopram in transfected HEK-293 cells. Particulars: Ki ratio relative to 1.
[9] abbreviates: after injection, baseline, anesthetized.
[10] abbreviates: postinjection, baseline, anesthetized.

Structures are written as SMILES. Entries after “also recorded” stand apart in the source; their conditions may differ.

T1 sequence (Q9MYW8 1-617): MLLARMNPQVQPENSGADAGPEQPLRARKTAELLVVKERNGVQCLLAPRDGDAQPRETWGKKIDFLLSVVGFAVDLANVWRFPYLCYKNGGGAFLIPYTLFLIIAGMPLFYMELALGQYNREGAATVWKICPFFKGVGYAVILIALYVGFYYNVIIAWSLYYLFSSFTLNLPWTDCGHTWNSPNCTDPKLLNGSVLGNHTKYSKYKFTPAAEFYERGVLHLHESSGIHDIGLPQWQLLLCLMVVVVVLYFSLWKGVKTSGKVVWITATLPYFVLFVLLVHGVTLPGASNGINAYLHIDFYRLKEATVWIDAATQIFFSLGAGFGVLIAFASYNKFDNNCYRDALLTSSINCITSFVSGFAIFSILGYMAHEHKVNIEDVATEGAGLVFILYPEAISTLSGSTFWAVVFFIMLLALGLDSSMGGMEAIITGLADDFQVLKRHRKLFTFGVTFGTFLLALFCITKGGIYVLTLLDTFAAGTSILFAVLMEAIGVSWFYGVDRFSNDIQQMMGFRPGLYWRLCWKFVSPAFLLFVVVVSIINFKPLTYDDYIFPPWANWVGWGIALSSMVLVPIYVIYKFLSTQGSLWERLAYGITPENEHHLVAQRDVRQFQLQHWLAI
Sequence of human NET (hNET) (P23975 whole entry): as the sequence (Q9MYW8 1-617) above, with S15N, A19T, V246I, I410V, I427V, G452S, V606I counted along it
Sequence of human SERT (hSERT) (P31645 whole entry): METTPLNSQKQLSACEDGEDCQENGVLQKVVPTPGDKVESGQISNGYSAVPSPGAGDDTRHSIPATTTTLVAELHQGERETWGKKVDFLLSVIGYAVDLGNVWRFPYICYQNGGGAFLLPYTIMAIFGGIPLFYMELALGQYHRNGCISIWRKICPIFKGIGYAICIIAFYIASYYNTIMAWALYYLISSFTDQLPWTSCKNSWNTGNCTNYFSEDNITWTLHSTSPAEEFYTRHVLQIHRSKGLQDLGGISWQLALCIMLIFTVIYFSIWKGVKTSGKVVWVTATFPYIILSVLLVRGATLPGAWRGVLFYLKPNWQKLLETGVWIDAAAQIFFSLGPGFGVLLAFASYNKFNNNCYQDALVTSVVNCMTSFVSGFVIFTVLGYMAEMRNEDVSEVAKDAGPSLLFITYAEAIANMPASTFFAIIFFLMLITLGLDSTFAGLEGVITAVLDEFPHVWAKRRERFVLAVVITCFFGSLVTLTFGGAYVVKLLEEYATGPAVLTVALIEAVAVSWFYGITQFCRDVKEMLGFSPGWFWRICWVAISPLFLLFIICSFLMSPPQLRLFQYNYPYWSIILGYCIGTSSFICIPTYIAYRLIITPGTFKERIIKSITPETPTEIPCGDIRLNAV

As for `COc1ccccc1O[C@@H](c1ccccc1)[C@@H]1CNCCO1` [(S,S)-MeNER, reference compound], in series [1] (ratio of Ki values), the “NET selectivity DAT/NET” value is on record as >2000.
As to `[11CH3]Oc1ccccc1O[C@@H](c1ccccc1)[C@@H]1CNCCO1` [(S,S)-[^11C]MeNER], the “ratios of uptake in NET-rich brain regions to striatum” value in series [2] (90 min postinjection) is given as 1.4–1.6. The thalamus-to-striatum uptake ratios in series [2] (cynomolgus monkeys and baboons) is reported as 1.4–1.6. Besides, the hypothalamus-to-striatum uptake ratio in series [3] is 2.5.
For the molecule `[2H]C([2H])([18F])Oc1ccccc1O[C@@H](c1ccccc1)[C@H]1CNCCO1` [(S,S)-[^18F]FMeNER-D2], the thalamus-to-striatum binding ratio in series [4] is ~ 1.5.
In the case of `[11CH3]c1ccccc1O[C@@H](c1ccccc1)[C@@H]1CNCCO1` [[^11C]1], the “highest ratios of uptake in NET-rich regions to that in caudate” value in series [5] (45 min, anesthetized) was 1.30–1.45. For the same molecule, the “Ratio of uptake pons to caudate (peak)” value in series [5] (45 min, baseline, anesthetized) came out at 1.40. The “time of peak uptake of radioactivity in thalamus and pons” value in series [5] (setting [9]) fell in the range of 15.5 to 27.5 min. Besides, in series [5] (after injection, both anesthetized and awake states), the “time to specific binding peak equilibrium (quasi-equilibrium)” value is on record as “less than 1 h”. In addition, in series [5] (baseline, anesthetized), the “half-time for clearance from peak uptake (T1/2), thalamus and pons” value was ~ 105 min. Moreover, in series [5] (setting [10]), the “time of peak uptake in caudate” value lay within 18 to 35 min; the “time of peak uptake in midbrain and cerebellum” value is 9.5 to 18.5 min. Further, the “effect of isoflurane anesthesia / awake state on binding kinetics” value in series [6] is on record as “not significantly altered”. Besides, the “time of peak uptake” value in series [6] (both awake and anesthetized monkey studies) was 17.5 to 35 min.
With `[11CH3]c1ccccc1S[C@@H](c1ccccc1)[C@@H]1CNCCO1` [[^11C]4], the “displacement of radioactivity in the caudate in chase study with SERT ligand” value in series [5] ((R,S)-citalopram HBr 1.5 mg/kg 40 min after injection) is listed as “no displacement”. In addition, the “time of peak uptake of radioactivity in thalamus and midbrain” value in series [5] (setting [9]) fell in the range of 27.5 to 45 min. Besides, in series [5] (baseline, anesthetized), the “washout T1/2, thalamus and midbrain” value is ~ 160 min. The “effect of isoflurane anesthesia / awake state on binding kinetics” value in series [6] was “markedly decreased; also recorded: greatly decreased”.
With `[18F]CCOc1ccccc1OC(c1ccccc1)C1CNCCO1` (centres unmarked) [[^18F]2], in series [5] (baseline, anesthetized), the “Peak ratio of uptake cerebellum to caudate” value is reported as 1.05, the “Peak ratio of uptake midbrain to caudate” value is given as 1.13, the “Peak ratio of uptake thalamus to caudate” value is reported as 1.13 and the “time of peak uptake in all regions of interest” value is recorded as 15 min.
On to `[18F]CCCOc1ccccc1OC(c1ccccc1)C1CNCCO1` (centres unmarked) [[^18F]3], for which, in series [5] (baseline, anesthetized), the “Peak ratio of uptake cerebellum to caudate” value worked out at 0.95, the “Peak ratio of uptake midbrain to caudate” value came out at 1.18, the “Peak ratio of uptake thalamus to caudate” value is reported as 1.18 and the “time of peak uptake in all regions of interest” value was determined as 15 min.
`Cc1ccccc1S[C@@H](c1ccccc1)[C@@H]1CNCCO1` [compound 4, (2S,3S)-2-[α-(2-Methylphenylthio)phenylmethyl]morpholine]: in series [1] (Ki ratio relative to 1), the “times more potent than 1 for the NET” value is listed as 3.4 times. The “increase of log P7.4 on substitution of oxygen by sulfur” value in series [7] is listed as 0.43. Moreover, in series [8], the “times more potent than 1 for the SERT” value stood at 6.5 times.
